Experimental data collected from several papers.
Lines come from different studies, so protocols differ.
Target: Mitogen-activated protein kinase 9 (MAPK9, Homo sapiens, UniProt P45984)

| Compound | effect on | action | technique | tested at | measurement | result |
| --- | --- | --- | --- | --- | --- | --- |
| N#Cc1ccc(NC(=O)Nc2ccccc2)cc1 | cell-free assay | – | competition with immobilised ligand | 25 µM | remaining binding | 100% |
| C=CC(=O)N1CCC[C@@H](n2nc(-c3ccc(Oc4ccccc4)cc3)c3c(N)ncnc32)C1 | enzyme activity | inhibitor | – | 1 µM | inhibition | 21% |
| Cc1ccc(NC(=O)c2ccnc(C(F)(F)F)c2)cc1-c1cc(OCCO)nc(N2CCOCC2)c1 | binding | – | competition with immobilised ligand | 1 µM | remaining binding | 83% |
| CCCCC(=O)Nc1ccc(-c2ccc3ncn(CCC)c(=O)c3c2)cn1 | binding | – | competition with immobilised ligand | 0.5 µM | remaining binding | 68% |
| C[C@H]1CC[C@H](n2c3cnccc3c3cnc(Nc4ccc5c(n4)CCN(C(=O)CO)C5)nc32)CC1 | binding | – | competition with immobilised ligand | 1 µM | remaining binding | 2.6% |
| C#Cc1cnc(Nc2ccnc(CO)c2)nc1Nc1ccccc1S(C)(=O)=NC#N (stereo not drawn) | cell-free assay | – | – | 1 µM | remaining signal | 58% |
| COc1ccc2oc(-c3ccc4nc(N)oc4c3)c/c(=N\c3ccccc3NC(=O)CCN)c2c1 | binding | – | – | 1 µM | remaining binding | 98% |
| C=CC(=O)N1CCC([C@@H]2CCNc3c(C(N)=O)c(-c4ccc(Oc5ccccc5)cc4)nn32)CC1 | enzyme activity | inhibitor | – | 1 µM | inhibition | 0% |
| C1=C/COCc2cc(ccc2OCCN2CCCC2)Nc2nccc(n2)-c2cccc(c2)COC/1 | cell-free assay | – | – | 0.1 µM | remaining signal | 47% |
